Reference: ChEMBL document CHEMBL4257495, “Crystallomycin revisited after 60 years: aspartocins B and C” (2018)
Values after ≈ are worked out from the molar mass of the structure shown. Active and inactive are the calls of the source. No cut-off for these calls is given here.

Key:
Staphylococcus aureus [1] = assay: Antibacterial activity against Staphylococcus aureus ATCC 29213 by broth microdilution method; type: functional
In short: (§1)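 MIC by broth microdilution following CLSI guidelines, run in medium without added Ca2+ and with Ca2+ ions supplemented (level not given). Reference strains came from the Tarasevich State Research Institution collection of pathogenic microorganisms. Clinical MRSA/MRSE isolates came from the Russia Research Institute for Antibiotics Culture Collection.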

Staphylococcus aureus [2] = assay: Antibacterial activity against methicillin-resistant Staphylococcus aureus 86 by broth microdilution method; type: functional; in short: as §1
Staphylococcus aureus [3] = assay: Antibacterial activity against methicillin-resistant Staphylococcus aureus 88 by broth microdilution method; type: functional; in short: as §1
Staphylococcus aureus [4] = assay: Antibacterial activity against methicillin-resistant Staphylococcus aureus 71001 by broth microdilution method; type: functional; in short: as §1
Staphylococcus aureus [5] = assay: Antibacterial activity against methicillin-resistant Staphylococcus aureus 20450 by broth microdilution method; type: functional; in short: as §1
Staphylococcus aureus [6] = assay: Antibacterial activity against methicillin-resistant Staphylococcus aureus 17 by broth microdilution method; type: functional; in short: as §1
[7] = tested on: Staphylococcus epidermidis; assay: Antibacterial activity against methicillin-resistant Staphylococcus epidermidis C2001 by broth microdilution method; type: functional; in short: as §1
[8] = tested on: Staphylococcus epidermidis; assay: Antibacterial activity against methicillin-resistant Staphylococcus epidermidis 004-T1 by broth microdilution method; type: functional; in short: as §1
[9] = tested on: Staphylococcus epidermidis; assay: Antibacterial activity against methicillin-resistant Staphylococcus epidermidis 20459 by broth microdilution method; type: functional; in short: as §1
Enterococcus faecalis [10] = assay: Antibacterial activity against Enterococcus faecalis ATCC 29212 by broth microdilution method; type: functional; in short: as §1
Enterococcus gallinarum [11] = assay: Antibacterial activity against Enterococcus gallinarum VP4147 by broth microdilution method; type: functional
Staphylococcus aureus [12] = assay: Antibacterial activity against Staphylococcus aureus ATCC 29213 in presence of Ca2+ by broth microdilution method; type: functional; in short: as §1
Staphylococcus aureus [13] = assay: Antibacterial activity against methicillin-resistant Staphylococcus aureus 86 in presence of Ca2+ by broth microdilution method; type: functional; in short: as §1
Staphylococcus aureus [14] = assay: Antibacterial activity against methicillin-resistant Staphylococcus aureus 88 in presence of Ca2+ by broth microdilution method; type: functional; in short: as §1
Staphylococcus aureus [15] = assay: Antibacterial activity against methicillin-resistant Staphylococcus aureus 71001 in presence of Ca2+ by broth microdilution method; type: functional; in short: as §1
Staphylococcus aureus [16] = assay: Antibacterial activity against methicillin-resistant Staphylococcus aureus 20450 in presence of Ca2+ by broth microdilution method; type: functional; in short: as §1
Staphylococcus aureus [17] = assay: Antibacterial activity against methicillin-resistant Staphylococcus aureus 17 in presence of Ca2+ by broth microdilution method; type: functional; in short: as §1
[18] = tested on: Staphylococcus epidermidis; assay: Antibacterial activity against methicillin-resistant Staphylococcus epidermidis C2001 in presence of Ca2+ by broth microdilution method; type: functional; in short: as §1
[19] = tested on: Staphylococcus epidermidis; assay: Antibacterial activity against methicillin-resistant Staphylococcus epidermidis 004-T1 in presence of Ca2+ by broth microdilution method; type: functional; in short: as §1
[20] = tested on: Staphylococcus epidermidis; assay: Antibacterial activity against methicillin-resistant Staphylococcus epidermidis 20459 in presence of Ca2+ by broth microdilution method; type: functional; in short: as §1
Enterococcus faecalis [21] = assay: Antibacterial activity against Enterococcus faecalis ATCC 29212 in presence of Ca2+ by broth microdilution method; type: functional
Enterococcus gallinarum [22] = assay: Antibacterial activity against Enterococcus gallinarum VP4147 in presence of Ca2+ by broth microdilution method; type: functional
Escherichia coli = assay: Antibacterial activity against Escherichia coli ATCC 25922; type: functional, organism-based; in short: as §1
Aspergillus niger = assay: Antifungal activity against Aspergillus niger ATCC 16404; type: functional, organism-based
Candida albicans = assay: Antifungal activity against Candida albicans ATCC 14053; type: functional, organism-based
Staphylococcus aureus [23] = assay: Ratio of MIC for Staphylococcus aureus ATCC 29213 in absence of Ca2+ to MIC for Staphylococcus aureus ATCC 29213 in presence of Ca2+; type: functional
[24] = tested on: Staphylococcus epidermidis; assay: Ratio of MIC for methicillin-resistant Staphylococcus epidermidis C2001 in absence of Ca2+ to MIC for methicillin-resistant Staphylococcus epidermidis C2001 in presence of Ca2+; type: functional
[25] = tested on: Staphylococcus epidermidis; assay: Ratio of MIC for methicillin-resistant Staphylococcus epidermidis 004-T1 in absence of Ca2+ to MIC for methicillin-resistant Staphylococcus epidermidis 004-T1 in presence of Ca2+; type: functional
Enterococcus faecalis [26] = assay: Ratio of MIC for Enterococcus faecalis ATCC 29212 in absence of Ca2+ to MIC for Enterococcus faecalis ATCC 29212 in presence of Ca2+; type: functional
Enterococcus gallinarum [27] = assay: Ratio of MIC for Enterococcus gallinarum VP4147 in absence of Ca2+ to MIC for Enterococcus gallinarum VP4147 in presence of Ca2+; type: functional

| Compound | MIC (Staphylococcus aureus [1]) | MIC (Staphylococcus aureus [2]) | MIC (Staphylococcus aureus [3]) | MIC (Staphylococcus aureus [4]) | MIC (Staphylococcus aureus [5]) | MIC (Staphylococcus aureus [6]) | MIC [7] | MIC [8] | MIC (Enterococcus faecalis [10]) | MIC (Enterococcus gallinarum [11]) | MIC (Staphylococcus aureus [12]) | MIC (Staphylococcus aureus [13]) | MIC (Staphylococcus aureus [14]) | MIC (Staphylococcus aureus [15]) | MIC (Staphylococcus aureus [16]) | MIC (Staphylococcus aureus [17]) | MIC [18] | MIC [19] | MIC [20] | MIC (Enterococcus faecalis [21]) | also measured |
| --- | --- | --- | --- | --- | --- | --- | --- | --- | --- | --- | --- | --- | --- | --- | --- | --- | --- | --- | --- | --- | --- |
| CCCCCCCCCC(=O)N[C@@H](Cc1c[nH]c2ccccc12)C(=O)N[C@@H](CC(N)=O)C(=O)N[C@@H](CC(=O)O)C(=O)N[C@@H]1C(=O)NCC(=O)N[C@@H](CCCN)C(=O)N[C@@H](CC(=O)O)C(=O)N[C@H](C)C(=O)N[C@@H](CC(=O)O)C(=O)NCC(=O)N[C@H](CO)C(=O)N[C@@H]([C@H](C)CC(=O)O)C(=O)N[C@@H](CC(=O)c2ccccc2N)C(=O)O[C@@H]1C [DAPTOMYCIN] | 0.5 µg/mL (≈ 0.309 µM) | 1 µg/mL (≈ 0.617 µM) | 0.5 to 1 µg/mL (≈ 0.309 to 0.617 µM) | 0.5 to 1 µg/mL (≈ 0.309 to 0.617 µM) | 1 µg/mL (≈ 0.617 µM) | 2 µg/mL (≈ 1.23 µM) | 1 µg/mL (≈ 0.617 µM) | 1 µg/mL (≈ 0.617 µM) | 4 µg/mL (≈ 2.47 µM) | 8 µg/mL (≈ 4.94 µM) | – | – | – | – | – | – | – | – | – | – | MIC [9]: 1 µg/mL (≈ 0.617 µM) |
| CCC(C)CCCCCCC/C=C\CC(=O)N[C@@H](CC(=O)O)C(=O)N[C@@H]1C(=O)N2CCCC[C@@H]2C(=O)N[C@@H]([C@H](C)C(=O)O)C(=O)N[C@@H](CC(=O)O)C(=O)NCC(=O)N[C@@H](CC(=O)O)C(=O)NCC(=O)N[C@H](C(C)N)C(=O)N[C@@H](C(C)C)C(=O)N2CCC[C@H]2C(=O)N[C@@H]1C (some centres undefined) | 4 to 8 µg/mL (≈ 3.03 to 6.07 µM) | 8 µg/mL (≈ 6.07 µM) | 8 µg/mL (≈ 6.07 µM) | 8 µg/mL (≈ 6.07 µM) | 8 µg/mL (≈ 6.07 µM) | 8 µg/mL (≈ 6.07 µM) | 4 to 8 µg/mL (≈ 3.03 to 6.07 µM) | 16 µg/mL (≈ 12.1 µM) | 16 µg/mL (≈ 12.1 µM) | 16 µg/mL (≈ 12.1 µM) | 2 µg/mL | 2 µg/mL | 2 µg/mL | 2 µg/mL | 1 to 2 µg/mL | 4 µg/mL | 2 µg/mL | 4 µg/mL | 4 µg/mL | 8 µg/mL | MIC (Enterococcus gallinarum [22]): 4 to 8 µg/mL; Activity (Escherichia coli): inactive; Activity (Aspergillus niger): inactive; Activity (Candida albicans): inactive; Ratio (Staphylococcus aureus [23]): 2 - 8; Ratio [24]: 2 - 8; Ratio [25]: 2 - 8; Ratio (Enterococcus faecalis [26]): 2 - 8; Ratio (Enterococcus gallinarum [27]): 2 - 8 |
| CC(C)CCCCCCC/C=C/CC(=O)N[C@@H](CC(=O)O)C(=O)N[C@@H]1C(=O)N2CCCC[C@@H]2C(=O)N[C@@H]([C@H](C)C(=O)O)C(=O)N[C@@H](CC(=O)O)C(=O)NCC(=O)N[C@@H](CC(=O)O)C(=O)NCC(=O)N[C@H](C(C)N)C(=O)N[C@@H](C(C)C)C(=O)N2CCC[C@H]2C(=O)N[C@@H]1C (some centres undefined) | 16 µg/mL (≈ 12.3 µM) | 16 µg/mL (≈ 12.3 µM) | 16 µg/mL (≈ 12.3 µM) | 16 µg/mL (≈ 12.3 µM) | 16 µg/mL (≈ 12.3 µM) | – | 16 µg/mL (≈ 12.3 µM) | 32 µg/mL (≈ 24.5 µM) | – | – | 4 µg/mL | 4 µg/mL | 4 µg/mL | 4 µg/mL | 2 µg/mL | 4 µg/mL | 4 µg/mL | 4 µg/mL | 4 µg/mL | 8 µg/mL | MIC (Enterococcus gallinarum [22]): 4 to 8 µg/mL; Activity (Escherichia coli): inactive; Activity (Aspergillus niger): inactive; Activity (Candida albicans): inactive; Ratio (Staphylococcus aureus [23]): 2 - 8; Ratio [24]: 2 - 8; Ratio [25]: 2 - 8 |
